Measurements reported in publication PMC6600871 (Nature chemical biology, 2019).

How the values were obtained:
[1] = Caco-2 permeability assay; type: in vitro ADME; settings: human, Caco-2, pH 7.2
SK-MEL-5 cells [2] = experiment: Proliferation assay; type: cell-based; settings: Homo sapiens, SK-MEL-5, 168 h, read-out: anti-proliferative IC50, SK-MEL-5
MV-4-11 cells = experiment: Proliferation assay; type: cell-based, human; settings: read-out: anti-proliferative IC50, MV-4-11; cell viability after 7 days
NCI-H1703 cells = experiment: Proliferation assay; type: cell-based, human; settings: SMARCA2/4 null cell line, 7 days
SMARCA4 = SMARCA4 (Homo sapiens, UniProt P51532); experiment: Protein degradation assay; type: cell-based; settings: MV-4-11 cells, 1 µM compound
SMARCA4, sequence (P51532 whole entry): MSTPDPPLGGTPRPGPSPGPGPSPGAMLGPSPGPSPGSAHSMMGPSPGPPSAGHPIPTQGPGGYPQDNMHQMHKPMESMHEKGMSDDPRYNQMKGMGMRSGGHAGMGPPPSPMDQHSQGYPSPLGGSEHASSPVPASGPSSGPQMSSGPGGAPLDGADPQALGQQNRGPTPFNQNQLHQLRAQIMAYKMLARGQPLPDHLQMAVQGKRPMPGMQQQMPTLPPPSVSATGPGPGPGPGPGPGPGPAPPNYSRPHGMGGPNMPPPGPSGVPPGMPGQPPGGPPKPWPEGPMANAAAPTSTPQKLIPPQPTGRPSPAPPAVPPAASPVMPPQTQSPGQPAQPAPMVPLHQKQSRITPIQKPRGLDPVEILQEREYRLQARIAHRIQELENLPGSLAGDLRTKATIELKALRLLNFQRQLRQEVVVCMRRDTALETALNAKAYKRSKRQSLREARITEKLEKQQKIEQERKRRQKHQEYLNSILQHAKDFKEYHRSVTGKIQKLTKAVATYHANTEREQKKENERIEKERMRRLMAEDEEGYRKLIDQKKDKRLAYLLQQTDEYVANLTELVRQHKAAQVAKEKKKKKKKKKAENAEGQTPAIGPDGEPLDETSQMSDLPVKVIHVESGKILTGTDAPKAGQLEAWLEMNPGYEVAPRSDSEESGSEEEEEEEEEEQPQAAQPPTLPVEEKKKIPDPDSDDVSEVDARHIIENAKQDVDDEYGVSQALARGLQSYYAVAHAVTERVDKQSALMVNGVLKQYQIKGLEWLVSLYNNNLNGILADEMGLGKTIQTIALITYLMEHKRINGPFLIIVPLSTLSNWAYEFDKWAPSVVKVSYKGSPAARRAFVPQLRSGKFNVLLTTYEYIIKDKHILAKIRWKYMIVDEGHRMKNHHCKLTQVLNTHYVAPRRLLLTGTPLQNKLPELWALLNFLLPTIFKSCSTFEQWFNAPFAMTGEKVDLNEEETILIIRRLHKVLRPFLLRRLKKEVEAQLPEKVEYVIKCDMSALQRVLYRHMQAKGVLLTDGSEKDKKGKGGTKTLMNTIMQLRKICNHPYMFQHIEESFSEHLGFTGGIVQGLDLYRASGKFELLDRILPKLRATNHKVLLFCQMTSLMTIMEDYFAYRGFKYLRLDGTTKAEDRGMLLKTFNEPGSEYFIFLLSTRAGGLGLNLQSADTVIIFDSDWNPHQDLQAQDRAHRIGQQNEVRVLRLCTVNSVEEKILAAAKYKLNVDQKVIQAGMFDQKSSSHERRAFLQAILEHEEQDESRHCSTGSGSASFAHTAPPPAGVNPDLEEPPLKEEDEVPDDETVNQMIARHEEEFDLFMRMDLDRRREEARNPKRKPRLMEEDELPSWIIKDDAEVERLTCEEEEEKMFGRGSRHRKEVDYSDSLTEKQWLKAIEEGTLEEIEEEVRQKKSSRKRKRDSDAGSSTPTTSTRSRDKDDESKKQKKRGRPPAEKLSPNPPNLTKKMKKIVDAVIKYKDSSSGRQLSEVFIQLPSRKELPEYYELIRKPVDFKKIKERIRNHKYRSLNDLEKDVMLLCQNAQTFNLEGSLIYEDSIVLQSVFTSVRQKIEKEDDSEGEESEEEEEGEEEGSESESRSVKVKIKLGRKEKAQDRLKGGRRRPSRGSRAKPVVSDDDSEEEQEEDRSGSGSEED

SK-MEL-5 cells [3] = experiment: Real-time apoptosis measurement; type: cell-based, human; settings: SK-MEL-5, 0.3 µM, comparable to doxorubicin (1 µM)
PBRM1 = PBRM1 (Homo sapiens, UniProt Q86U86); experiment: Protein degradation assay, PBRM1 in NCI-H1568 cells; type: cell-based; settings: read-out: DC50 PBRM1, 18 h
PBRM1, sequence (Q86U86 whole entry): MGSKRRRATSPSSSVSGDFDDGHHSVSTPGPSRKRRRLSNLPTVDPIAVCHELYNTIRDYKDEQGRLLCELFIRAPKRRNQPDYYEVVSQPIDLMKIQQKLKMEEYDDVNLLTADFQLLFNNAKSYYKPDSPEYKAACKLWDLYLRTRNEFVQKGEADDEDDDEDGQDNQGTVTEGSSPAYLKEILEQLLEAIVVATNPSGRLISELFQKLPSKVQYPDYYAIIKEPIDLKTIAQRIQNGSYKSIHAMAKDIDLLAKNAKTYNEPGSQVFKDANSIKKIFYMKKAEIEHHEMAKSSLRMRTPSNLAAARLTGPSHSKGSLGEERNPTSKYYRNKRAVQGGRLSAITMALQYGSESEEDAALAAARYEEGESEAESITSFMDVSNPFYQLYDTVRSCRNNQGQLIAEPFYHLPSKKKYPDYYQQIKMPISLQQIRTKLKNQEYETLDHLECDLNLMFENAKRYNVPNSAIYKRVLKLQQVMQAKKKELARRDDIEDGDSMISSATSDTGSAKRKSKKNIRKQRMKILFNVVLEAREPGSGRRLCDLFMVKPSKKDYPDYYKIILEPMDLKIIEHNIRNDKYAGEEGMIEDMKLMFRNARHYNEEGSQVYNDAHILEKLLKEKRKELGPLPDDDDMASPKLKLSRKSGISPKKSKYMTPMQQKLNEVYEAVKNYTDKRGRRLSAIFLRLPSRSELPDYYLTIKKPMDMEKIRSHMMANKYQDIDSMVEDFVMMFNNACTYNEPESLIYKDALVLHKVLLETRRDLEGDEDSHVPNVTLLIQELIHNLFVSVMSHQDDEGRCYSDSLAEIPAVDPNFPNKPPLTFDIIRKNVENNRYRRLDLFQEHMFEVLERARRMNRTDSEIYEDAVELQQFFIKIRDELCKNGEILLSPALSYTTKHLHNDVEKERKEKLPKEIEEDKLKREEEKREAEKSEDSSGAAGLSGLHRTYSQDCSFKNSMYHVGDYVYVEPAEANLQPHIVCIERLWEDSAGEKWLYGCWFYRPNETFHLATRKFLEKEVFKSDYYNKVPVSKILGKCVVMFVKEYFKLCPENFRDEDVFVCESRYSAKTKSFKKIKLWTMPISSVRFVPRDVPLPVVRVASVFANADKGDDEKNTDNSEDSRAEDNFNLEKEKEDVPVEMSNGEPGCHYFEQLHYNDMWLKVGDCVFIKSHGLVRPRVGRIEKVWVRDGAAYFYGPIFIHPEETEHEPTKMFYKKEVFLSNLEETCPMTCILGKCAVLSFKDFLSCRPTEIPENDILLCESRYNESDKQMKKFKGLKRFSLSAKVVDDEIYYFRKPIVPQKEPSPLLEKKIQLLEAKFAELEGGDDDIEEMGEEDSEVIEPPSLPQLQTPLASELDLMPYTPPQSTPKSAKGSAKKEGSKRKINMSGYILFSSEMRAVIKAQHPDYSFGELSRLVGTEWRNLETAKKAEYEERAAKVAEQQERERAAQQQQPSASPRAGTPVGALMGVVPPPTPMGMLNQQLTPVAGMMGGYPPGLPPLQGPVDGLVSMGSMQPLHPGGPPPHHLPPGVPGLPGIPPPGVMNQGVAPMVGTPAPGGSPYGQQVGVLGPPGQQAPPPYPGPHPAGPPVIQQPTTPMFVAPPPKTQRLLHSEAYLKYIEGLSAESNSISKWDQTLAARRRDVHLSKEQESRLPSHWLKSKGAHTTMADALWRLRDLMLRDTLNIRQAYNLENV
Method in brief: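 Cells seeded at 20000/well in 24-well plates and held overnight at 37 °C. Test compound added from DMSO stock (DMSO normalised), 18 h at 37 °C. Lysed 30 min on ice in 1% Triton, 350 mM KCl, 10 mM Tris pH 7.4, 10 mM DTT, benzonase, protease/phosphatase inhibitors. Target protein quantified by WES capillary electrophoresis, normalised to GAPDH. Two independent experiments.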

SMARCA2^BD = SMARCA2^BD (Homo sapiens, UniProt P51531); type: binding
[4] = tested on: panel of cancer cell lines; experiment: Proliferation of a panel of cancer cell lines; type: cell-based, human; settings: all cell lines tested
[5] = tested on: proteome of MV-4-11 cells; experiment: TMT labelling mass spectrometry proteomics in MV-4-11 cells; type: cell-based, human; settings: 333 nM, 8 h
SMARCA2 = SMARCA2 (Homo sapiens, UniProt P51531); experiment: Protein degradation assay; type: cell-based; settings: MV-4-11 cells, 1 µM compound
[6] = tested on: VHL-ElonginC-ElonginB (VCB) complex; experiment: Isothermal titration calorimetry; type: binding, human; settings: ITC, VCB ± SMARCA2^BD

Row | SMILES | efflux ratio [1] | IC50 (SK-MEL-5 cells [2]) | IC50 (MV-4-11 cells) | anti-proliferative effect in NCI-H1703 (NCI-H1703 cells) | time to half maximal degradation of SMARCA4 (SMARCA4) | caspase activity / apoptosis (SK-MEL-5 cells [3]) | DC50 (PBRM1) | IC50 (SMARCA2^BD) | anti-proliferative effect across cell lines tested [4] | effect on cellular proteome [5] | time to half maximal degradation of SMARCA2 (SMARCA2) | Papp B→A at 2 h [1] | cooperativity α (binary KD/ternary KD) [6]
1 | Cc1ncsc1-c1ccc(CNC(=O)[C@@H]2C[C@@H](O)CN2C(=O)[C@@H](NC(=O)C2(F)CC2)C(C)(C)C)c(OCCOc2ccc(CN3CCN(c4cc(-c5ccccc5O)nnc4N)CC3)cc2)c1 [ACBI1, (2S,4R)-N-(2-(2-(4-((4-(3-amino-6-(2-hydroxyphenyl)pyridazin-4-yl)piperazin-1-yl)methyl)phenoxy)ethoxy)-4-(4-methylthiazol-5-yl)benzyl)-1-((S)-2-(1-fluorocyclopropane-1-carboxamido)-3,3-dimethylbutanoyl)-4-hydroxypyrrolidine-2-carboxamide] | 1.7 | 77 nM | 29 nM | no anti-proliferative effects | < 2 h | increased caspase activity | 15.6 nM | 770 nM | potent anti-proliferative effects | significant knockdown of SMARCA2, SMARCA4 and PBRM1 with minimal down-regulation of other proteins across the proteome | < 2 h |  | 
2 | Cc1ncsc1-c1ccc(CNC(=O)[C@@H]2C[C@@H](O)CN2C(=O)[C@@H](NC(=O)C2(F)CC2)C(C)(C)C)c(OCCOCCOCCN2CCN(c3cc(-c4ccccc4O)nnc3N)CC2)c1 [PROTAC 1, (2S,4R)-N-(2-(2-(2-(2-(4-(3-amino-6-(2-hydroxyphenyl)pyridazin-4-yl)piperazin-1-yl)ethoxy)ethoxy)ethoxy)-4-(4-methylthiazol-5-yl)benzyl)-1-((S)-2-(1-fluorocyclopropane-1-carboxamido)-3,3-dimethylbutanoyl)-4-hydroxypyrrolidine-2-carboxamide] |  |  |  |  |  |  |  |  |  |  |  | 20.7 ×10⁻⁶ cm/s | 4.8
3 | Cc1ncsc1-c1ccc(CNC(=O)[C@@H]2C[C@H](O)CN2C(=O)[C@@H](NC(=O)C2(F)CC2)C(C)(C)C)c(OCCOc2ccc(CN3CCN(c4cc(-c5ccccc5O)nnc4N)CC3)cc2)c1 [cis-ACBI1, (2S,4S)-N-(2-(2-(4-((4-(3-amino-6-(2-hydroxyphenyl)pyridazin-4-yl)piperazin-1-yl)methyl)phenoxy)ethoxy)-4-(4-methylthiazol-5-yl)benzyl)-1-((S)-2-(1-fluorocyclopropane-1-carboxamido)-3,3-dimethylbutanoyl)-4-hydroxypyrrolidine-2-carboxamide] |  | > 10000 nM |  | no anti-proliferative effects |  |  |  |  |  |  |  |  | 
